Activity, inhibition and Time data for 24 molecules are collected here from ChEMBL document CHEMBL3763017, “Synthesis and evaluation of dual antiplatelet activity of bispidine derivatives of N-substituted pyroglutamic acids” (Eur J Med Chem, 2016).

One may read the inhibition as the change of the read-out against control, counted positive when it falls.

Data set [1] deals with Mus musculus. The data set can be described thus: Antithrombotic activity in Swiss albino mouse assessed as protection against collagen-epinephrine induced pulmonary thromboembolism at 30 umol/kg, po after 1 hr. It counts as functional. In short, it runs like this: (§1)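 Male Swiss albino mice (18–22 g) dosed orally in 0.5% carboxymethyl cellulose 1, 2, 4, 6, 12 or 24 h before challenge. Collagen (150 μg/ml) plus adrenaline (50 μg/ml) injected into the tail vein. Dead or hind-limb-paralysed mice counted over 15 min and expressed as % protection. Ten mice per drug group, five for vehicle.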

Data set [2] in a line: Antiplatelet activity in human platelet rich plasma assessed as inhibition of collagen-induced platelet aggregation at 30 uM preincubated for 5 mins followed by collagen stimulation by turbidimetry. It counts as functional. In outline: (§2)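 Human PRP (1×10^8 platelets/ml) from healthy-donor blood spun at 1000 rpm for 10 min. Pre-treated 5 min with compound or 0.4% DMSO vehicle, then agonist added at 37 °C. Light-transmission aggregometry run at least 5–10 min; % aggregation calculated. Single-point screens at 30 μM, n = 3; mean ± SEM.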

Data set [3] is described as follows: Antiplatelet activity in human platelet rich plasma assessed as inhibition of U46619-induced platelet aggregation at 30 uM preincubated for 5 mins followed by U46619 stimulation by turbidimetry. It counts as functional. In short, it runs like this: as §2
In data set [4] the test system is Mus musculus. The experiment in a line: Antithrombotic activity in Swiss albino mouse assessed as protection against collagen-epinephrine induced pulmonary thromboembolism at 170 umol/kg, po measured upto 5 hrs. It counts as functional. In outline: as §1
For data set [5], the system named is Mus musculus. The experiment in a line: Toxicity in Swiss albino mouse assessed as bleeding time at 170 umol/kg, po administered as single dose measured up to 24 hrs (reference value: 3.5 +/- 0.3 mins). The class given is organism-based. The conditions noted are these: in vivo.
The subject of data set [6] is Mus musculus. The data set can be described thus: Antithrombotic activity in ferric chloride-induced Swiss albino mouse arterial thrombosis model assessed as time to occlusion at 170 umol/kg, po. It counts as functional, organism-based.
A further data set has as its system Aorta. The experiment in a line: Inhibition of U46619-induced vasocontraction in Sprague-Dawley rat thoracic aoritc rings at 100 nM (reference value: 89.8 +/- 8.5%). It counts as functional. On the set-up: scale not given: the % may be the effect or the level left.

Calls of active or inactive are those of the source. The calls are words filed in the database; no cut-off is given here.

Turning to `O=C([C@@H]1CCC(=O)N1S(=O)(=O)c1ccccc1)N1CC2CC(CN(Cc3ccccc3)C2)C1`, the Activity in the data set with Mus musculus [1] is given as 30%. Further, the inhibition at 30 µM in data set [2] stood at 29%.
Take `O=C([C@@H]1CCC(=O)N1Cc1ccc(Cl)cc1)N1CC2CC(CN(Cc3ccccc3)C2)C1`: the inhibition at 30 µM in data set [3] amounted to 80%; in data set [2] it was 52%. In the data set with Mus musculus [1], the Activity is 30%.
On the same counts, the results for `Cc1ccc(CN2C(=O)CC[C@H]2C(=O)N2CC3CC(CN(Cc4ccccc4Br)C3)C2)cc1` are 70%, 67% and 30%.
Consider `CC(C)(C)OC(=O)N1CC2CC(C1)CN(C(=O)[C@@H]1CCC(=O)N1Cc1ccccc1Br)C2`, for which the Activity in the data set on Mus musculus [1] was found to be 50%. For the same molecule, the inhibition at 30 µM in data set [2] stood at 2%.
In the same order, the values of `COc1ccc(CN2C(=O)CC[C@H]2C(=O)N2CC3CC(CN(C(=O)OC(C)(C)C)C3)C2)cc1` are 45% and 10%.
Take `O=C([C@@H]1CCC(=O)N1Cc1c(Cl)cccc1Cl)N1CC2CC(CN(Cc3ccccc3)C2)C1`: the values for the inhibition at 30 µM in data set [3] and in data set [2] were 85% and 68%, respectively. Further, in the data set on Mus musculus [1], the Activity turned out to be 40%.
As to `O=C([C@@H]1CCC(=O)N1Cc1ccccc1)N1CC2CC(CN(Cc3ccccc3)C2)C1`, in the data set on Mus musculus [1], the Activity is given as 30%. Also, the inhibition at 30 µM in data set [2] came out at 44%.
`CC(C)(C)OC(=O)N1CC2CC(C1)CN(C(=O)[C@@H]1CCC(=O)N1Cc1c(Cl)cccc1Cl)C2`: in the data set on Mus musculus [1], the Activity was 30%. Also, the inhibition at 30 µM in data set [2] turned out to be 3%.
In the same order, the values of `Cc1ccc(CN2C(=O)CC[C@H]2C(=O)N2CC3CC(CN(Cc4ccccc4)C3)C2)cc1` are 25% and 7%.
On the same counts, the results for `CC(C)(C)OC(=O)N1CC2CC(C1)CN(C(=O)[C@@H]1CCC(=O)N1Cc1ccc(Cl)cc1)C2` are 30% and 6%.
On the same counts, the results for `CC(C)(C)OC(=O)N1CC2CC(C1)CN(C(=O)[C@@H]1CCC(=O)N1Cc1ccccc1)C2` are 40% and 6%.
Consider `Cc1ccc(CN2C(=O)CC[C@H]2C(=O)N2CC3CC(CN(Cc4ccc(Br)cc4)C3)C2)cc1`, for which the inhibition at 30 µM in data set [3] came to 52%; in data set [2], 61%. Further, in the data set on Mus musculus [1], the Activity is reported as 50%.
With `CC(=O)Oc1ccccc1C(=O)O` [ASPIRIN], the Activity in the data set on Mus musculus [4] was determined as 40%. Moreover, in the data set on Mus musculus [5], the Time was found to be 6.6 min. Also, in the data set with Mus musculus [6], the result was inactive.
`COc1ccc(CN2C(=O)CC[C@H]2C(=O)N2CC3CC(CN(Cc4ccccc4)C3)C2)cc1`: in the data set on Mus musculus [1], the Activity is reported as 30%. The inhibition at 30 µM in data set [2] amounted to 10%.
`O=C(O)CCC/C=C\C[C@@H]1[C@H](CNNC(=O)Nc2ccccc2)[C@H]2CC[C@@H]1O2` showed an Activity in the data set with Aorta of 8.4%.
With `O=C(c1ccccc1)N1CC2CC(C1)CN(C(=O)[C@@H]1CCC(=O)N1Cc1ccccc1Br)C2`, the Activity in the data set on Mus musculus [1] came to 60%. In addition, in data set [2], the inhibition at 30 µM worked out at 25.6%.
On the same counts, the results for `Cc1ccc(CN2C(=O)CC[C@H]2C(=O)N2CC3CC(CN(C(=O)OC(C)(C)C)C3)C2)cc1` are 40% and 25%.
On the same counts, the results for `Cc1ccc(CN2C(=O)CC[C@H]2C(=O)N2CC3CC(C2)CN(S(=O)(=O)c2ccc(C)cc2)C3)cc1` are 40% and 37.5%.
In the same order, the values of `CC(C)(C)OC(=O)N1CC2CC(C1)CN(C(=O)[C@@H]1CCC(=O)N1Cc1cccc3ccccc13)C2` are 30% and 11%.
Regarding `Cc1ccc(CN2C(=O)CC[C@H]2C(=O)N2CC3CC(CN(Cc4ccc(Cl)cc4)C3)C2)cc1`, the inhibition at 30 µM in data set [3] worked out at 81%; in data set [2] it was 67%. Further, the Activity in the data set with Mus musculus [1] was found to be 35%.
Consider `CC(C)(C)OC(=O)N1CC2CC(C1)CN(C(=O)[C@@H]1CCC(=O)N1Cc1ccc(C#N)cc1)C2`, for which, in the data set on Mus musculus [1], the Activity turned out to be 55%. In addition, in data set [2], the inhibition at 30 µM amounted to 11%.
On to `Cc1ccc(S(=O)(=O)N2CC3CC(CN(C(=O)[C@@H]4CCC(=O)N4Cc4ccccc4Br)C3)C2)cc1`, for which, in the data set with Mus musculus [1], the Activity was found to be 55%. The inhibition at 30 µM in data set [2] stood at 16.8%.
`Cc1ccc(CN2C(=O)CC[C@H]2C(=O)N2CC3CC(CN(C(=O)c4ccccc4)C3)C2)cc1`: in the data set with Mus musculus [1], the Activity was 40%. For the same molecule, the inhibition at 30 µM in data set [2] was 20.5%.
In the same order, the values of `O=C([C@@H]1CCC(=O)N1Cc1ccc(Br)cc1)N1CC2CC(CN(Cc3ccccc3)C2)C1` are 40% and 57%.
